For 17 compounds, GFP response vs DMSO, GFP response relative to DMSO and GFP response, % of DMSO results are on record in PubChem BioAssay.

Assay [1] in a line: RPL19A-GFP modulators, yeast TOR pathway, confirmation, cell-based, S. cerevisiae, flow cytometry, cherry picks, mother/daughter gates (AID 2270;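 active = GFP response below 50% of the DMSO control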). The settings on record: S. cerevisiae RPL19A-GFP strain, 3 h, at 10 µM, stronger effect = lower value, 100 = same GFP as DMSO wells.
Assay [2] is described as follows: LAP4-GFP expression modulators in yeast, confirmation, cell-based, cherry picks, flow cytometry, mother/daughter gates (AID 2271;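 active = GFP response above 150% of the DMSO control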;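 note: ratio of sample to DMSO plate mean so 100% equals DMSO level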). As to conditions: S. cerevisiae LAP4-GFP strain, 3 h, at 10 µM, stronger effect = higher value, 100 means same as DMSO control. Put shortly:
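Measured by: GFP by flow cytometry. Test system: GFP-fusion yeast strain. Input: yeast cells seeded at OD600 of 0.2. Timing: 30 °C, 3 h compound incubation, rotating. Buffer or medium: synthetic complete medium for yeast. Benchmarks: DMSO-only negative wells, rapamycin 400 ng/mL positive wells. Compound: 10 µM single dose.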

Assay [3] can be described thus: modulators of MEP2-GFP levels in yeast, confirmation, S. cerevisiae, flow cytometry GFP, cherry picks (AID 2272;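 active = GFP response above 150% of the DMSO control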;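 note: ratio of well signal to plate DMSO mean so 100% equals DMSO level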). As to conditions: S. cerevisiae MEP2-GFP strain, 3 h, at 10 µM, stronger effect = higher value.
A short description of assay [4]: AGP1-GFP expression modulators, hit retest, confirmation, cell-based, flow cytometry, S. cerevisiae, cherry picks (AID 2273).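 Note: median GFP channel fluorescence over the whole cell population gate.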 The settings on record: S. cerevisiae AGP1-GFP strain, 3 h, at 10 µM.
The nature of assay [5]: modulators of CIT2-GFP expression in yeast, confirmation, S. cerevisiae, GFP fusion, cherry picks, mother/daughter gates (AID 2274). As to conditions: S. cerevisiae CIT2-GFP strain, flow cytometry, 3 h, at 10 µM, stronger effect = higher value.
Where [6] appears, read: measured here: daughter cell gate.
Setting [7] is: measured here: mother cell gate.
Where [8] appears, read: measured here: daughter cell gate response.
Where [9] appears, read: measured here: mother cell gate response.

Calls of active or inactive are those of the source.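 Rule for the calls, unless noted: active = GFP response above 150% of the DMSO level; inconclusive = fewer than 70 events counted for a yeast strain; inactive = the rest.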

On to `Cc1sc(NC(=O)c2ccco2)nc1-c1ccccc1`, for which the GFP response vs DMSO in assay [1] was 93.8% (inactive); in assay [1] (setting [6]) it was 92.2%; in assay [1] (setting [7]), 93.6%; in assay [3] it was 102% (inactive). Further, the GFP response relative to DMSO is 111% (inactive) in assay [2], 105% in assay [2] (setting [8]) and 113% in assay [2] (setting [9]). Further, the GFP response, % of DMSO in assay [4] was 89.5% (inactive); in assay [5], 102% (inactive); in assay [5] (setting [6]) it was 98.1%; in assay [5] (setting [7]), 101%.

As to `COc1cccc(/C=C2\C(=O)N(c3cccc(C)c3)C(=O)c3ccccc32)c1`, the GFP response vs DMSO is 96% (inactive) in assay [1], 92% in assay [1] (setting [6]), 92.8% in assay [1] (setting [7]) and 98.8% (inactive) in assay [3]. The results for the GFP response relative to DMSO in assay [2], in assay [2] (setting [8]) and in assay [2] (setting [9]) were 168% (active), 145% and 180%, respectively. In addition, the GFP response, % of DMSO in assay [4] was 104% (inactive); in assay [5] it was 79.7% (inactive); in assay [5] (setting [6]) it was 84.1%; in assay [5] (setting [7]) it was 71.8%.

Consider `Cc1cccn2c(=O)c(/C=C(\C#N)C(=O)NCc3ccco3)c(N3CCC(C(N)=O)CC3)nc12`, for which the GFP response vs DMSO in assay [1] is 89.5% (inactive); in assay [1] (setting [6]) it was 90.9%; in assay [1] (setting [7]), 91.4%; in assay [3], 103% (inactive). The GFP response relative to DMSO in assay [2] is 99.8% (inactive); in assay [2] (setting [8]), 99.7%; in assay [2] (setting [9]), 100%. For the same compound, the GFP response, % of DMSO in assay [4] is 101% (inactive); in assay [5], 92.2% (inactive); in assay [5] (setting [6]), 95.2%; in assay [5] (setting [7]), 92.8%.

Consider `Cc1nn(Cc2ccccc2Cl)c(C)c1C(=O)NCc1ccco1`, for which the GFP response vs DMSO was 99.3% (inactive) in assay [1], 101% in assay [1] (setting [6]), 98.8% in assay [1] (setting [7]) and 99.3% (inactive) in assay [3]. Moreover, the results for the GFP response relative to DMSO in assay [2], in assay [2] (setting [8]) and in assay [2] (setting [9]) were 97.7% (inactive), 101% and 98.4%, respectively. In addition, the GFP response, % of DMSO is 99.3% (inactive) in assay [4], 98.6% (inactive) in assay [5], 99.3% in assay [5] (setting [6]) and 100% in assay [5] (setting [7]).

As for `Cc1ccc(NC(=O)c2nc(S(=O)(=O)Cc3ccccc3)ncc2Cl)cc1`, the GFP response vs DMSO in assay [1] is 92% (inactive); in assay [1] (setting [6]), 92.5%; in assay [1] (setting [7]) it was 89.8%; in assay [3], 95.7% (inactive). For the same compound, the figures for the GFP response relative to DMSO in assay [2], in assay [2] (setting [8]) and in assay [2] (setting [9]) were 141% (inactive), 134% and 140%, respectively. Also, the GFP response, % of DMSO in assay [4] was 100% (inactive); in assay [5], 90% (inactive); in assay [5] (setting [6]), 89.9%; in assay [5] (setting [7]) it was 85.8%.

As to `O=C1c2ccccc2C(=O)c2c([N+](=O)[O-])ccc(O)c21`, the GFP response vs DMSO in assay [1] was 82.2% (inactive); in assay [1] (setting [6]), 91.2%; in assay [1] (setting [7]), 74.2%; in assay [3], 110% (inactive). For the same compound, the GFP response relative to DMSO in assay [2] was 122% (inactive); in assay [2] (setting [8]), 114%; in assay [2] (setting [9]), 124%. The GFP response, % of DMSO in assay [4] was 106% (inactive); in assay [5], 92.2% (inactive); in assay [5] (setting [6]), 93.7%; in assay [5] (setting [7]) it was 82.8%.

Turning to `COc1cc(/C=C2\C(=O)ON=C2c2ccc(Cl)cc2)ccc1O`, the GFP response vs DMSO in assay [1] was 105% (inactive); in assay [1] (setting [6]) it was 106%; in assay [1] (setting [7]), 99.4%; in assay [3], 102% (inactive). The values for the GFP response relative to DMSO in assay [2], in assay [2] (setting [8]) and in assay [2] (setting [9]) were 126% (inactive), 122% and 128%, respectively. Further, the GFP response, % of DMSO in assay [4] is 100% (inactive); in assay [5], 108% (inactive); in assay [5] (setting [6]) it was 114%; in assay [5] (setting [7]) it was 99.8%.

On to `CC(C)(C)c1ccc(C(=O)N/N=C/c2cccc(Cl)c2)cc1`, for which the GFP response vs DMSO in assay [1] was 96% (inactive); in assay [1] (setting [6]), 96.4%; in assay [1] (setting [7]), 95.4%; in assay [3] it was 99.3% (inactive). The GFP response relative to DMSO was 100% (inactive) in assay [2], 101% in assay [2] (setting [8]) and 102% in assay [2] (setting [9]). The GFP response, % of DMSO in assay [4] was 97% (inactive); in assay [5], 91.7% (inactive); in assay [5] (setting [6]), 92.3%; in assay [5] (setting [7]), 92.6%.

In the case of `O=C(Nc1ccc(NC(=O)c2cc3ccccc3o2)cc1)c1ccco1`, the GFP response vs DMSO in assay [1] is 100% (inactive); in assay [1] (setting [6]), 97.6%; in assay [1] (setting [7]) it was 101%; in assay [3], 101% (inactive). Besides, the figures for the GFP response relative to DMSO in assay [2], in assay [2] (setting [8]) and in assay [2] (setting [9]) were 97% (inactive), 95.9% and 97.3%, respectively. For the same compound, the GFP response, % of DMSO is 106% (inactive) in assay [4], 98.8% (inactive) in assay [5], 99.2% in assay [5] (setting [6]) and 98.1% in assay [5] (setting [7]).

Regarding `CC(=O)c1cc(NC(=O)c2ccc(C)cc2)c(=O)oc1C`, the GFP response vs DMSO was 96.6% (inactive) in assay [1], 97.5% in assay [1] (setting [6]), 96% in assay [1] (setting [7]) and 104% (inactive) in assay [3]. Further, the GFP response relative to DMSO was 105% (inactive) in assay [2], 104% in assay [2] (setting [8]) and 104% in assay [2] (setting [9]). In addition, the GFP response, % of DMSO was 94.3% (inactive) in assay [4], 99.3% (inactive) in assay [5], 100% in assay [5] (setting [6]) and 96.8% in assay [5] (setting [7]).

As for `Cc1c(O)ccc(/C=N/Nc2nc(-c3cccnc3)nc3ccccc23)c1O`, the GFP response vs DMSO in assay [1] is 97.4% (inactive); in assay [1] (setting [6]), 95.9%; in assay [1] (setting [7]), 98.5%; in assay [3], 102% (inactive). The GFP response relative to DMSO in assay [2] was 97.4% (inactive); in assay [2] (setting [8]) it was 92.5%; in assay [2] (setting [9]) it was 103%. In addition, the GFP response, % of DMSO in assay [4] is 93.9% (inactive); in assay [5], 99.1% (inactive); in assay [5] (setting [6]), 96.5%; in assay [5] (setting [7]), 98.7%.

In the case of `N#C/C(=C/c1ccc(N2CCOCC2)o1)c1ccc(Br)cc1`, the GFP response vs DMSO is 96.6% (inactive) in assay [1], 95.9% in assay [1] (setting [6]), 95% in assay [1] (setting [7]) and 114% (inactive) in assay [3]. Further, the GFP response relative to DMSO was 114% (inactive) in assay [2], 114% in assay [2] (setting [8]) and 115% in assay [2] (setting [9]). The GFP response, % of DMSO was 95.5% (inactive) in assay [4], 102% (inactive) in assay [5], 101% in assay [5] (setting [6]) and 99.3% in assay [5] (setting [7]).

For the compound `Cc1ccc(Sc2ccc([N+](=O)[O-])cc2[N+](=O)[O-])nc1`, the GFP response vs DMSO is 99.7% (inactive) in assay [1], 101% in assay [1] (setting [6]), 100% in assay [1] (setting [7]) and 97.8% (inactive) in assay [3]. Besides, the GFP response relative to DMSO in assay [2] was 103% (inactive); in assay [2] (setting [8]), 100%; in assay [2] (setting [9]) it was 105%. Further, the GFP response, % of DMSO in assay [4] was 97.4% (inactive); in assay [5] it was 104% (inactive); in assay [5] (setting [6]), 99.7%; in assay [5] (setting [7]), 105%.

Regarding `CC1=CC(=O)C(C(C)C)=C/C1=N/OS(=O)(=O)c1ccccc1`, the GFP response vs DMSO in assay [1] was 78.6% (inactive); in assay [1] (setting [6]), 51.6%; in assay [1] (setting [7]) it was 71.3%; in assay [3] it was 127% (inactive). The GFP response relative to DMSO is 271% (active) in assay [2], 175% in assay [2] (setting [8]) and 270% in assay [2] (setting [9]). The GFP response, % of DMSO was 118% (inactive) in assay [4], 99.7% (inactive) in assay [5], 111% in assay [5] (setting [6]) and 83.8% in assay [5] (setting [7]).

As to `CCn1c(=O)c(C(=O)Nc2ccccc2C)c(O)c2ccccc21`, the GFP response vs DMSO in assay [1] is 97.8% (inactive); in assay [1] (setting [6]), 98.1%; in assay [1] (setting [7]), 97.9%; in assay [3], 105% (inactive). Besides, the GFP response relative to DMSO in assay [2] is 102% (inactive); in assay [2] (setting [8]), 102%; in assay [2] (setting [9]), 99.3%. In addition, the GFP response, % of DMSO is 96% (inactive) in assay [4], 96.9% (inactive) in assay [5], 99.1% in assay [5] (setting [6]) and 96.1% in assay [5] (setting [7]).

As for `CCNC(=O)/C(C#N)=C/c1c(N2CCOCC2)nc2ccccn2c1=O`, the GFP response vs DMSO was 96.9% (inactive) in assay [1], 99.3% in assay [1] (setting [6]), 95.4% in assay [1] (setting [7]) and 103% (inactive) in assay [3]. Besides, the GFP response relative to DMSO in assay [2] was 102% (inactive); in assay [2] (setting [8]), 101%; in assay [2] (setting [9]), 104%. For the same compound, the GFP response, % of DMSO in assay [4] is 102% (inactive); in assay [5] it was 100% (inactive); in assay [5] (setting [6]), 101%; in assay [5] (setting [7]), 99.3%.

With `CCOc1cc(-c2nc3cc(C)ccn3c2NCC2CCCO2)ccc1O` (configuration not stated), the GFP response vs DMSO in assay [1] was 103% (inactive); in assay [1] (setting [6]), 105%; in assay [1] (setting [7]), 101%; in assay [3], 103% (inactive). Also, the GFP response relative to DMSO is 88.2% (inactive) in assay [2], 91.3% in assay [2] (setting [8]) and 87.3% in assay [2] (setting [9]). Moreover, the GFP response, % of DMSO in assay [4] was 97.9% (inactive); in assay [5], 104% (inactive); in assay [5] (setting [6]) it was 108%; in assay [5] (setting [7]), 104%.
